ChEMBL document CHEMBL1909531, “Mitochondrial respiration inhibitors suppress protein translation and hypoxic signaling via the hyperphosphorylation and inactivation of translation initiation factor eIF2α and elongation factor eEF2” (J Nat Prod, 2011)
Calls of active or inactive are those of the source. No cut-off for these calls is given here.

Assays:
T47D [1] = assay: Inhibition of HIF1alpha protein accumulation under hypoxic condition in human T47D cells at 3 uM after 4 hrs by Western blot analysis; type: functional, cell-based
[2] = molecular target: T1, Hypoxia inducible factors; HIF-1-alpha, HIF-2-alpha (Homo sapiens, UniProt Q16665+Q99814); assay: Inhibition of HIF1-mediated induction of cellular VEGF protein in human T47D cells at 3 uM after 16 hrs by ELISA under normoxic condition; type: cell-based
[3] = molecular target: T1, Hypoxia inducible factors; HIF-1-alpha, HIF-2-alpha; assay: Inhibition of 1, 10-phenanthroline-induced HIF1 activation in human T47D cells after 16 hrs by HRE3-TK-luciferase reporter gene assay; type: cell-based
[4] = molecular target: T1, Hypoxia inducible factors; HIF-1-alpha, HIF-2-alpha; assay: Inhibition of HIF1-mediated induction of cellular VEGF protein in hypoxia-stimulated human T47D cells at 3 uM after 16 hrs by ELISA; type: cell-based
T47D [5] = assay: Inhibition of 1, 10-phenanthroline-induced HIF1beta protein accumulation in human T47D cells at 3 uM after 4 hrs by Western blot analysis; type: functional, cell-based
[6] = molecular target: T1, Hypoxia inducible factors; HIF-1-alpha, HIF-2-alpha; assay: Inhibition of HIF1-mediated induction of Glut-1 mRNA expression in hypoxia-stimulated human T47D cells at 0.3 to 3 uM after 16 hrs by RT-PCR analysis; type: cell-based
[7] = molecular target: Serine/threonine-protein kinase mTOR (Homo sapiens) (UniProt P42345); assay: Inhibition of mTOR-mediated rpS6 phosphorylation on Ser 235/236 in human MDA-MB-231 cells at 1 to 10 uM after 30 mins by Western blotting; type: cell-based
[8] = molecular target: Serine/threonine-protein kinase mTOR (Homo sapiens) (UniProt P42345); assay: Inhibition of mTOR in human MDA-MB-231 cells assessed as eEF2 hyperphosphorylation on Ser 56 at 1 to 10 uM after 30 mins by Western blotting; type: cell-based
How it was run: (§1)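 Cells seeded at 0.8 × 10^6 per well, exposed 30 min at 37 °C, 5% CO2, in DMEM/F12 with 5% FBS. Lysed in modified RIPA (pH 7.6) with protease and phosphatase inhibitors; 40 µg protein run on 4–20% gels, nitrocellulose transfer. Phospho-specific and total eIF2α/eEF2 primaries at 1:1,000, HRP anti-rabbit at 1:2000, chemiluminescence on film.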

[9] = molecular target: Serine/threonine-protein kinase mTOR (Homo sapiens) (UniProt P42345); assay: Inhibition of mTORC1-mediated eIF4E phosphorylation on Ser 209 in human T47D cells at 1 to 10 uM after 30 mins by Western blotting; type: cell-based
MDA-MB-231 [10] = assay: Reduction in ATP level in human MDA-MB-231 cells at 0.1 to 1 uM after 48 hrs by HPLC-UV analysis; type: functional, cell-based
How it was run: (§2)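 Cells seeded at 5 × 10^5 per well in DMEM/F12 with 10% FBS; after 24 h, half the medium was replaced with serum-free medium containing compound. Cells washed with cold DPBS, extracted with cold 0.4 M perchloric acid, neutralized with K2CO3. Nucleotides quantified by C18 HPLC-UV, 50 mM potassium phosphate pH 6.0/MeOH mobile phase, 0.7 mL/min.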

[11] = molecular target: Serine/threonine-protein kinase mTOR (Homo sapiens) (UniProt P42345); assay: Inhibition of mTOR-mediated rpS6 phosphorylation on Ser 235/236 in human T47D cells at 1 to 10 uM after 30 mins by Western blotting; type: cell-based
[12] = molecular target: T1, Hypoxia inducible factors; HIF-1-alpha, HIF-2-alpha; assay: Inhibition of HIF1-mediated induction of secreted VEGF protein in hypoxia-stimulated human T47D cells at 3 uM after 16 hrs by ELISA; type: cell-based
[13] = molecular target: Serine/threonine-protein kinase mTOR (Homo sapiens) (UniProt P42345); assay: Inhibition of mTOR-mediated 4E-BP1 phosphorylation on Thr 37/46 in human T47D cells at 1 to 10 uM after 30 mins by Western blotting; type: cell-based
T47D [14] = assay: Reduction in ATP level in human T47D cells by HPLC-UV analysis at 1 uM after 72 hrs; type: functional, cell-based; how it was run: as §2
T47D [15] = assay: Inhibition of 1, 10-phenanthroline-induced HIF1alpha protein accumulation in human T47D cells at 3 uM after 4 hrs by Western blot analysis; type: functional, cell-based
[16] = molecular target: T1, Hypoxia inducible factors; HIF-1-alpha, HIF-2-alpha; assay: Inhibition of HIF1-mediated induction of VEGF mRNA expression in human T47D cells at 3 uM after 16 hrs by RT-PCR analysis under normoxic condition; type: cell-based
T47D [17] = assay: Ratio of IC50 for 1, 10-phenanthroline-induced HIF1 activation in human T47D cells to IC50 for hypoxia-induced HIF1 activation in human T47D cells; type: cell-based
T47D [18] = assay: Reduction in ATP level in human T47D cells after 48 hrs by HPLC-UV analysis; type: functional, cell-based
How it was run: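 5 × 10^5 cells per well seeded in DMEM/F12 with 10% FBS. After 24 h, half the medium replaced with serum-free DMEM/F12 containing compound. After exposure, cells washed in cold DPBS and extracted with cold 0.4 M perchloric acid, then neutralized with K2CO3. ATP quantified by reversed-phase C18 HPLC-UV using 50 mM potassium phosphate pH 6.0/MeOH at 0.7 mL/min.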

[19] = molecular target: T1, Hypoxia inducible factors; HIF-1-alpha, HIF-2-alpha; assay: Inhibition of HIF1-mediated induction of cellular VEGF protein in hypoxia-stimulated human T47D cells at 0.3 uM after 16 hrs by ELISA; type: cell-based
[20] = molecular target: Serine/threonine-protein kinase mTOR (Homo sapiens) (UniProt P42345); assay: Inhibition of mTOR in human T47D cells assessed as eIF2alpha hyperphosphorylation on Ser 51 at 1 to 10 uM after 30 mins by Western blotting; type: cell-based; how it was run: as §1
[21] = molecular target: Serine/threonine-protein kinase mTOR (Homo sapiens) (UniProt P42345); assay: Inhibition of mTOR in human T47D cells assessed as eEF2 hyperphosphorylation on Ser 56 at 1 to 10 uM after 30 mins by Western blotting; type: cell-based; how it was run: as §1
T47D [22] = assay: Inhibition of cellular respiration in human T47D cells at 0.3 uM in presence of complex 2 substrate succinate; type: functional, cell-based
How it was run: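 Permeabilized T47D cells, oxygen consumption measured by Clark-type electrode. Complex I respiration started with malate plus pyruvate; succinate added as complex II substrate.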

MDA-MB-231 [23] = assay: Antiproliferative activity against human MDA-MB-231 cells assessed as cell viability by SRB assay; type: functional, cell-based
How it was run: (§3)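 Cells grown in DMEM/F12 with 10% FBS, penicillin and streptomycin; 96-well viability assay, 2-day or 6-day exposure, with medium (5% FBS) and compound renewed after 3 days in the 6-day study. Read by optical density; % inhibition = [1 − (ODtreated/ODcontrol)] × 100 versus medium control.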

T47D [24] = assay: Inhibition of cellular respiration in human T47D cell at 0.03 to 1 uM by oxygen consumption assay; type: functional, cell-based
How it was run: (§4)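 Oxygen consumption of intact T47D cells measured with a Clark-type electrode, in serum-free DMEM/F12 at 30 °C.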

[25] = molecular target: Serine/threonine-protein kinase mTOR (Homo sapiens) (UniProt P42345); assay: Inhibition of mTOR-mediated eIF4E phosphorylation on Ser 209 in human MDA-MB-231 cells at 1 to 10 uM after 30 mins by Western blotting; type: cell-based
[26] = molecular target: T1, Hypoxia inducible factors; HIF-1-alpha, HIF-2-alpha; assay: Inhibition of HIF1-mediated induction of secreted VEGF protein in human T47D cells at 3 uM after 16 hrs by ELISA under normoxic condition; type: cell-based
T47D [27] = assay: Antiproliferative activity against human T47D cells assessed as cell viability by SRB assay; type: functional, cell-based; how it was run: as §3
T47D [28] = assay: Inhibition of cellular respiration in human T47D cells at 1 uM by oxygen consumption assay; type: functional; how it was run: as §4
[29] = molecular target: T1, Hypoxia inducible factors; HIF-1-alpha, HIF-2-alpha; assay: Inhibition of HIF1-mediated induction of VEGF mRNA expression in hypoxia-stimulated human T47D cells at 0.3 to 3 uM after 16 hrs by RT-PCR analysis; type: cell-based
[30] = molecular target: T1, Hypoxia inducible factors; HIF-1-alpha, HIF-2-alpha; assay: Inhibition of HIF1-mediated induction of Glut-1 mRNA expression in human T47D cells at 3 uM after 16 hrs by RT-PCR analysis under normoxic condition; type: cell-based

**Q.** For `CC(C)CC(=O)O[C@@H]1CC[C@]2(C)[C@H]3CC[C@]45C[C@]4(CC[C@@H]5[C@@H]4C[C@H]([C@@H]5OC5(C)C)OC4O)[C@]3(C)[C@H](O)C[C@H]2C1(C)C` (stereo not given in full) [SKIMMIAREPIN A], which inhibition (T47D [1]) is on record?
**A.** Active

**Q.** And the inhibition [2]?
**A.** inactive

**Q.** What about the IC50 [3] of the same molecule?
**A.** > 10 µM

**Q.** What about the inhibition [4] of the same molecule?
**A.** Active

**Q.** What about the inhibition (T47D [5]) of the same molecule?
**A.** inactive

**Q.** What about the inhibition [6] of the same molecule?
**A.** Active

**Q.** What about the inhibition [7] of the same molecule?
**A.** inactive

**Q.** And the Activity [8]?
**A.** Dose-dependent effect

**Q.** And the inhibition [9]?
**A.** inactive

**Q.** And the Activity (MDA-MB-231 [10])?
**A.** inactive

**Q.** And the inhibition [11]?
**A.** inactive

**Q.** And the inhibition [12]?
**A.** Active

**Q.** What about the inhibition [13] of the same molecule?
**A.** inactive

**Q.** And the Activity (T47D [14])?
**A.** Active

**Q.** And the inhibition (T47D [15])?
**A.** inactive

**Q.** And the inhibition [16]?
**A.** inactive

**Q.** And the Ratio IC50 (T47D [17])?
**A.** 80

**Q.** What about the Activity (T47D [18]) of the same molecule?
**A.** Active

**Q.** And the inhibition [19]?
**A.** Active

**Q.** And the inhibition [20]?
**A.** Dose-dependent effect

**Q.** And the Activity [21]?
**A.** Dose-dependent effect

**Q.** And the inhibition (T47D [22])?
**A.** inactive

**Q.** And the Activity (MDA-MB-231 [23])?
**A.** inactive

**Q.** And the inhibition (T47D [24])?
**A.** Dose-dependent effect

**Q.** What about the inhibition [25] of the same molecule?
**A.** inactive

**Q.** And the inhibition [26]?
**A.** inactive

**Q.** And the Activity (T47D [27])?
**A.** Active

**Q.** And the inhibition at 1 µM (T47D [28])?
**A.** 73%

**Q.** What about the inhibition [29] of the same molecule?
**A.** Active

**Q.** And the inhibition [30]?
**A.** inactive
